Consider 13 compounds from ChEMBL document CHEMBL1158602, “Dihydro-pyrano[2,3-b]pyridines and tetrahydro-1,8-naphthyridines as CB1 receptor inverse agonists: synthesis, SAR and biological evaluation” (Bioorg Med Chem Lett, 2010).

Data set [1] addresses GABA-A receptor; agonist GABA site. Nature of the data set: Partial agonist activity at human GABAA receptor. The class given is functional.
For data set [2], the target named is GABA-A receptor; agonist GABA site (Homo sapiens) (UniProt P14867+P47870+P28472+P48169+P34903+P18505+P47869+P31644+Q16445). Nature of the data set: Partial agonist activity at human GABAA receptor at 3 uM. The class given is functional.
Data set [3] can be described thus: Ratio of drug level in brain to plasma in rat at 1 mg/kg, iv after 4 hrs. Also noted: dose 1 mg/kg, route intravenous. Conditions: brain and plasma. The class given is ADME, organism-based. Put shortly:
(§1)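 Rats given 1 mg/kg intravenously; brain and plasma drug concentrations measured 4 h after dosing, and the brain/plasma ratio taken from these levels.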

Data set [4] in a line: Oral bioavailability in rat at 1 mg/kg, iv after 4 hrs. The class given is ADME, organism-based. The note with it: in vivo.
Data set [5] can be described thus: Clearance in rat plasma at 1 mg/kg, iv after 4 hrs. Also noted: dose 1 mg/kg, route intravenous. The class given is ADME, organism-based.
Data set [6] can be described thus: Drug level in rat brain at 1 mg/kg, iv after 4 hrs. The class given is ADME, organism-based. Also noted: dose 1 mg/kg, route intravenous. The note with it: read-out: Drug uptake. The essentials: as §1
Data set [7] can be described thus: Drug level in rat plasma at 1 mg/kg, iv after 4 hrs. Conditions: read-out: Drug uptake. Also noted: dose 1 mg/kg, route intravenous. The class given is ADME, organism-based. Put shortly:
as §1

For data set [8], the target named is Cannabinoid receptor 1 (Homo sapiens, UniProt P21554). Nature of the data set: Binding affinity to human CB1 receptor.
Data set [9] concerns the target Cannabinoid receptor 2 (Homo sapiens, UniProt P34972). Nature of the data set: Binding affinity to human CB2 receptor.
Data set [10] in a line: Half life in rat at 1 mg/kg, iv after 4 hrs. Also noted: dose 1 mg/kg, route intravenous. The note with it: in vivo. The class given is ADME, organism-based.
For data set [11], the system named is Rattus norvegicus. Nature of the data set: Toxicity in diet-induced obese rat assessed as suppression in food intake at 3 mg/kg, po after 18 hrs. The class given is organism-based. Also noted: dose 3 mg/kg, route oral. The note with it: in vivo.
In data set [12] the target is Voltage-gated inwardly rectifying potassium channel KCNH2 (Homo sapiens, UniProt Q12809).
The test system of data set [13] is Rattus norvegicus. Nature of the data set: Toxicity in diet-induced obese rat assessed as change in body weight at 3 mg/kg, po after 18 hrs (RVb = 6 g). The class given is organism-based. Also noted: dose 3 mg/kg, route oral. The note with it: in vivo. The essentials:
(§2)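 Diet-induced obese rats dosed orally at 3 mg/kg and monitored for 18 h (overnight); body weight change and food intake compared with vehicle-treated animals.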

Data set [14] has as its system Rattus norvegicus. Nature of the data set: Toxicity in diet-induced obese rat assessed as change in body weight at 3 mg/kg, po after 18 hrs (RVb = 5 g). Conditions: in vivo. Also noted: dose 3 mg/kg, route oral. The class given is organism-based.
Data set [15] concerns Rattus norvegicus. Nature of the data set: Toxicity in diet-induced obese rat assessed as change in body weight at 3 mg/kg, po after 18 hrs (RVb = 7 g). The class given is organism-based. Also noted: dose 3 mg/kg, route oral. The note with it: in vivo. Put shortly: as §2
Data set [16] deals with Rattus norvegicus. Nature of the data set: Toxicity in diet-induced obese rat assessed as change in body weight at 3 mg/kg, po after 18 hrs (RVb = 10 g). The note with it: in vivo. The class given is organism-based. Also noted: dose 3 mg/kg, route oral.

pEC50, pIC50: −log10 of the molar value.

Sequence of Cannabinoid receptor 2 (P34972 whole entry): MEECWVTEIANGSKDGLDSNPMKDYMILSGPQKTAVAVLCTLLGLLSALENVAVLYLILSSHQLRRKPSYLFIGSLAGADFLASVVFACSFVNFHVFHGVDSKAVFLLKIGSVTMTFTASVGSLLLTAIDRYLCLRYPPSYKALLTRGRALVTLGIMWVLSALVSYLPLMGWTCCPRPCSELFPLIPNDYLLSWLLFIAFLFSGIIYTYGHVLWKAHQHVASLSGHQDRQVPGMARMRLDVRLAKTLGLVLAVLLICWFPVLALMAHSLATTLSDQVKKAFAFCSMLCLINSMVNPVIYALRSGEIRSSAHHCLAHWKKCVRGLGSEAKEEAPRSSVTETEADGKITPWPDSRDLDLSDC
Sequence of Cannabinoid receptor 1 (P21554 whole entry): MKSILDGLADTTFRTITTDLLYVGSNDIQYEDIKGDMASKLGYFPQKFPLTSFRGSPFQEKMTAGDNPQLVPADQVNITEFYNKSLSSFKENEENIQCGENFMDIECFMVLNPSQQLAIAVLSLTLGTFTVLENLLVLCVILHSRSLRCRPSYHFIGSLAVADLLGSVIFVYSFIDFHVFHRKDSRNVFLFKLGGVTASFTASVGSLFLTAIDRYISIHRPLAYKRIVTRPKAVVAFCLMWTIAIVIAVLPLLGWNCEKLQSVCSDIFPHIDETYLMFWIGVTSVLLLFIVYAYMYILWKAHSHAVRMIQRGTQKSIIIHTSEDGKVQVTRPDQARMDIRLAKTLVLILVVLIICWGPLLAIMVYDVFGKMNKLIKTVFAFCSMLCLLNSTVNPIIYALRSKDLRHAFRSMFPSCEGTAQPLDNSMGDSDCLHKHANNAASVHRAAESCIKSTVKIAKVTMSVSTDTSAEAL
Sequence of Voltage-gated inwardly rectifying potassium channel KCNH2 (Q12809 whole entry): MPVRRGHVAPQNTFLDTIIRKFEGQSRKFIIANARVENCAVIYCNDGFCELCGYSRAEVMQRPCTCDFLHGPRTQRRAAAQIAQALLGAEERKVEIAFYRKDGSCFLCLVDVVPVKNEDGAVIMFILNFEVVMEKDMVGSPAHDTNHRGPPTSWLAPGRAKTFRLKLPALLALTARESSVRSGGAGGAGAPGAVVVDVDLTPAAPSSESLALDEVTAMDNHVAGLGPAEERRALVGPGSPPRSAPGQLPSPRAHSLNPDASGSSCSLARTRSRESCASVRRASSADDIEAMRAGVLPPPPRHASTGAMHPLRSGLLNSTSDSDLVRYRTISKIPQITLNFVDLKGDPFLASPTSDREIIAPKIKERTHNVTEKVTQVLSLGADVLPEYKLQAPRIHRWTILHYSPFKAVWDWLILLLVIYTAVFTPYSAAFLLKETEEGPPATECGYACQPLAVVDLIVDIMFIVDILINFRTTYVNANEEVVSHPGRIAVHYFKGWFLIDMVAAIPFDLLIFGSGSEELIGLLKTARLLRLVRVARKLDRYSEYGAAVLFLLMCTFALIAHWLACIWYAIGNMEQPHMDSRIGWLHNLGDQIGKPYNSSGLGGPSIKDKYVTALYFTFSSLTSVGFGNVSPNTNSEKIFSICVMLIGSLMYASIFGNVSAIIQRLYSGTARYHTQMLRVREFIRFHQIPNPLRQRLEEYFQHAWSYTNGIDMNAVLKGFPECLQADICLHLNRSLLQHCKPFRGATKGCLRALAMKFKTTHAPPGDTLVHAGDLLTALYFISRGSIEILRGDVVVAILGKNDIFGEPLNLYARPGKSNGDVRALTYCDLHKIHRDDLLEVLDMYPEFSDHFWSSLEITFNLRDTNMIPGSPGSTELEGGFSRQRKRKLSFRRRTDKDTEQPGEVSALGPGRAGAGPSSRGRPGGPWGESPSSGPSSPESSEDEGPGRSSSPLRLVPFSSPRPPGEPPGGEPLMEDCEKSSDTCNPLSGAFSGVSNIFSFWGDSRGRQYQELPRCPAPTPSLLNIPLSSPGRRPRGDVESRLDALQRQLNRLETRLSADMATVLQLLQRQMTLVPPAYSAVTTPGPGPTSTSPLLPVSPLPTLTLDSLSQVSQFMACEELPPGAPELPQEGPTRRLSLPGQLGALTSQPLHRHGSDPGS

What is called pEC50 is −log10 of the EC50, conventionally taken in molar units. The low end stands for a high EC50, the high end for a low EC50. In general, Emax refers to the size of the effect at its maximum, as opposed to the concentration needed. In turn, `CC(C)(O)C(=O)c1oc2nc(-c3ccc(Cl)cc3Cl)c(-c3ccc(Cl)cc3)cc2c1NC(=O)CO` had a negative-log EC50 (pEC50) in data set [1] of 6.15. This compound also registered a maximal effect (Emax) in data set [2] of 18%.
A word on the Kp: it is the ratio of the level in a tissue or fluid to that in plasma or blood. By bioavailability is commonly meant dose-corrected exposure relative to a reference, in per cent. A higher bioavailability goes with much systemic uptake. Usually clearance stands for a measure of how efficiently the substance is removed, as volume per time. The term pIC50 denotes the IC50 on a negative log10 scale, so that one unit is a factor of ten. A low value points to a large IC50. A word on the half-life: it is how long it takes for the measured level to halve. A lower half-life goes with fast loss. For `O=C(CO)NC1CC2(CCCCC2)Oc2nc(-c3ccccc3Cl)c(-c3ccc(Cl)cc3)cc21` (racemic), the Kp at 4 h in [3] amounted to 1.7. In data set [4], this compound came in with a bioavailability of 13%. In addition, the clearance in [5] is 34 mL/min/kg. Also, the concentration at 4 h in data set [6] came out at 27 nM; in data set [7], 16 nM. Moreover, the negative-log IC50 (pIC50) in data set [8] was 9.52; in data set [9], 5.38. Further, in data set [10], the half-life was 0.8 h.
Consider `C[C@@H](O)C(=O)NC1CC(C)(C)Oc2nc(-c3ccc(Cl)cc3Cl)c(-c3ccc(Cl)cc3)cc21` (single isomer, unassigned), for which, in [3], the partition ratio (Kp) at 4 h is 0.38. Moreover, in data set [4], the bioavailability turned out to be 100%. In data set [5], this compound displayed a clearance of 4 mL/min/kg. The concentration at 4 h in data set [6] came out at 122 nM; in [7] it was 321 nM. The half-life in [10] was 7.9 h.
On to `CN1c2nc(-c3ccc(Cl)cc3Cl)c(-c3ccc(Cl)cc3)cc2C(C(=O)NCO)CC1(C)C` (single isomer, unassigned; enantiomer 1) [6-(4-CHLOROPHENYL)-7-(2,4-DICHLOROPHENYL)-N-(HYDROXYMETHYL)-1,2,2-TRIMETHYL-1,2,3,4-TETRAHYDRO-1,8-NAPHTHYRIDINE-4-CARBOXAMIDE (ENANTIOMERIC MIX)], for which, in [3], the Kp at 4 h turned out to be 0.88. The results for the Activity in [11] and in data set [13] were 55% and -8 g, respectively. Besides, in data set [4], the bioavailability worked out at 25%. Besides, the negative-log IC50 (pIC50) in [12] is 7.40; in [8], 8.43; in data set [9] it was 6.10. Also, in data set [5], the clearance was 12 mL/min/kg. In addition, the concentration at 4 h was 76 nM in [6] and 380 nM in data set [7]. The compound also showed a half-life in data set [10] of 4.2 h.
Regarding `CC1(C)CC(NC(=O)CCO)c2cc(-c3ccc(Cl)cc3)c(-c3ccc(Cl)cc3Cl)nc2O1` (single isomer, unassigned; enantiomer 1) [N-(6-(4-CHLOROPHENYL)-7-(2,4-DICHLOROPHENYL)-2,2-DIMETHYL-3,4-DIHYDRO-2H-PYRANO[2,3-B]PYRIDIN-4-YL)-3-HYDROXYPROPANAMIDE (ENANTIOMERIC MIX)], the Activity in data set [11] is 48%; in data set [14] it was -11 g. This compound also returned a bioavailability in [4] of 85%. The negative-log IC50 (pIC50) was 6.42 in [12], 8.77 in data set [8] and 5.61 in data set [9]. Further, the clearance in data set [5] is 3 mL/min/kg. In addition, the half-life in data set [10] is 13 h.
Regarding `CC(C)(O)C(=O)NC1CC2(CCCCC2)Oc2nc(-c3ccccc3Cl)c(-c3ccc(Cl)cc3)cc21` (single isomer, unassigned; enantiomer 1) [N-(7'-(2-CHLOROPHENYL)-6'-(4-CHLOROPHENYL)-3',4'-DIHYDROSPIRO[CYCLOHEXANE-1,2'-PYRANO[2,3-B]PYRIDINE]-4'-YL)-2-HYDROXY-2-METHYLPROPANAMIDE (ENANTIOMERIC MIX)], in data set [3], the Kp at 4 h was 3.5. In addition, the figures for the Activity in data set [11] and in [15] were 28% and 3 g, respectively. The bioavailability in [4] is 6%. Also, the clearance in data set [5] stood at 62 mL/min/kg. Moreover, the concentration at 4 h was determined as 116 nM in data set [6] and 3500 nM in [7]. The negative logarithm of the IC50 (pIC50) in data set [8] was 9.15; in data set [9], 5.49. The half-life in data set [10] was 1.9 h.
As to `CC1(C)CC(NC(=O)C(C)(C)CO)c2cc(-c3ccc(Cl)cc3)c(-c3ccc(Cl)cc3Cl)nc2O1` (single isomer, unassigned; enantiomer 2) [N-(6-(4-CHLOROPHENYL)-7-(2,4-DICHLOROPHENYL)-2,2-DIMETHYL-3,4-DIHYDRO-2H-PYRANO[2,3-B]PYRIDIN-4-YL)-3-HYDROXY-2,2-DIMETHYLPROPANAMIDE (ENANTIOMERIC MIX)], the pIC50 in data set [8] is 7.47; in data set [9] it was 5.12.
The matching figures for `CC1(C)CC(NC(=O)CCO)c2cc(-c3ccc(Cl)cc3)c(-c3ccc(Cl)cc3Cl)nc2O1` (single isomer, unassigned; enantiomer 2) [N-(6-(4-CHLOROPHENYL)-7-(2,4-DICHLOROPHENYL)-2,2-DIMETHYL-3,4-DIHYDRO-2H-PYRANO[2,3-B]PYRIDIN-4-YL)-3-HYDROXYPROPANAMIDE (ENANTIOMERIC MIX)]: 7.85 and 5.27.
The matching figures for `CC(C)(O)C(=O)NC1CC2(CCCCC2)Oc2nc(-c3ccccc3Cl)c(-c3ccc(Cl)cc3)cc21` (single isomer, unassigned; enantiomer 2) [N-(7'-(2-CHLOROPHENYL)-6'-(4-CHLOROPHENYL)-3',4'-DIHYDROSPIRO[CYCLOHEXANE-1,2'-PYRANO[2,3-B]PYRIDINE]-4'-YL)-2-HYDROXY-2-METHYLPROPANAMIDE (ENANTIOMERIC MIX)]: 7.74 and 4.92.
The like results for `C[C@H](O)C(=O)NC1CC2(CCCCC2)Oc2nc(-c3ccccc3Cl)c(-c3ccc(Cl)cc3)cc21` (stereo in doubt; 12e) [(2S)-N-(7'-(2-CHLOROPHENYL)-6'-(4-CHLOROPHENYL)-3',4'-DIHYDROSPIRO[CYCLOHEXANE-1,2'-PYRANO[2,3-B]PYRIDINE]-4'-YL)-2-HYDROXYPROPANAMIDE (ENANTIOMERIC MIX)] were, in that order, 9.40 and 5.74.
As to `C[C@H](O)C(=O)NC1CC2(CCCCC2)Oc2nc(-c3ccccc3Cl)c(-c3ccc(Cl)cc3)cc21` (stereo in doubt; 12f) [(2S)-N-(7'-(2-CHLOROPHENYL)-6'-(4-CHLOROPHENYL)-3',4'-DIHYDROSPIRO[CYCLOHEXANE-1,2'-PYRANO[2,3-B]PYRIDINE]-4'-YL)-2-HYDROXYPROPANAMIDE (ENANTIOMERIC MIX)], the results for the pIC50 in [8] and in data set [9] were 7.89 and 5.00, respectively.
With `C[C@@H](O)C(=O)NC1CC2(CCCCC2)Oc2nc(-c3ccccc3Cl)c(-c3ccc(Cl)cc3)cc21` (stereo in doubt; 12h) [(2R)-N-(7'-(2-CHLOROPHENYL)-6'-(4-CHLOROPHENYL)-3',4'-DIHYDROSPIRO[CYCLOHEXANE-1,2'-PYRANO[2,3-B]PYRIDINE]-4'-YL)-2-HYDROXYPROPANAMIDE (ENANTIOMERIC MIX)], the negative logarithm of the IC50 (pIC50) was 8.70 in data set [8] and 5.47 in [9].
With `C[C@H](NC(=O)C(C)(C)Oc1ccc(C(F)(F)F)cn1)[C@@H](Cc1ccc(Cl)cc1)c1cccc(C#N)c1` [TARANABANT], the Activity in data set [16] is -10 g; in data set [11], 49%.
